# According to ChEMBL document CHEMBL4270565, “Design, synthesis and antimicrobial evaluation of propylene-tethered ciprofloxacin-isatin hybrids” (Eur J Med Chem, 2018):
# Assays:
# Klebsiella pneumoniae [1] = assay: Antibacterial activity against extended-spectrum beta-lactamase harboring Klebsiella pneumoniae ATCC 700603 after 18 to 24 hrs by two-fold serial dilution method; type: functional
# Outline: (§1)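 Agar two-fold serial dilution in Mueller-Hinton agar. Strains came from the Chinese Center for Disease Control and Prevention. Compounds were dissolved in 0.1 N NaOH and water, then diluted in melted agar to final levels stepping down from 128. Plates were inoculated with bacterial cfu and incubated at 35 C for 18–24 h. MIC is the lowest concentration giving 90% growth inhibition.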
# Klebsiella pneumoniae [2] = assay: Antibacterial activity against extended-spectrum beta-lactamase deficient Klebsiella pneumoniae 15-2 after 18 to 24 hrs by two-fold serial dilution method; type: functional
# Outline: (§2)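 Agar two-fold dilution MIC. Compounds were dissolved in 0.1 N NaOH and water, then serially diluted in melted Mueller-Hinton agar, with top concentrations starting at 128. Plates were inoculated at about 10 cfu and incubated at 35 °C for 18–24 h. MIC was taken as the lowest concentration giving 90% inhibition of growth.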
# [3] = tested on: Stenotrophomonas maltophilia; assay: Antibacterial activity against Stenotrophomonas maltophilia ATCC 13636 after 18 to 24 hrs by two-fold serial dilution method; type: functional; outline: as §2
# Enterococcus faecalis [4] = assay: Antibacterial activity against Enterococcus faecalis ATCC 51299 after 18 to 24 hrs by two-fold serial dilution method; type: functional; outline: as §2
# Staphylococcus aureus [5] = assay: Antibacterial activity against methicillin-sensitive Staphylococcus aureus ATCC 29213 after 18 to 24 hrs by two-fold serial dilution method; type: functional; outline: as §1
# [6] = tested on: Acinetobacter calcoaceticus; assay: Antibacterial activity against Acinetobacter calcoaceticus ATCC 19606 after 18 to 24 hrs by two-fold serial dilution method; type: functional; outline: as §2
# Klebsiella aerogenes = assay: Antibacterial activity against Enterobacter aerogenes ATCC 13048 after 18 to 24 hrs by two-fold serial dilution method; type: functional; outline: as §2
# Enterococcus faecium [7] = assay: Antibacterial activity against Enterococcus faecium 13-7 after 18 to 24 hrs by two-fold serial dilution method; type: functional; outline: as §2
# Citrobacter freundii = assay: Antibacterial activity against extended-spectrum beta-lactamase harboring Citrobacter freundii ATCC 43864 after 18 to 24 hrs by two-fold serial dilution method; type: functional; outline: as §1
# Staphylococcus aureus [8] = assay: Antibacterial activity against methicillin-resistant Staphylococcus aureus ATCC 33591 after 18 to 24 hrs by two-fold serial dilution method; type: functional; outline: as §1
# Enterococcus faecium [9] = assay: Antibacterial activity against Enterococcus faecium ATCC 700221 after 18 to 24 hrs by two-fold serial dilution method; type: functional; outline: as §2
# Escherichia coli [10] = assay: Antibacterial activity against extended-spectrum beta-lactamase harboring Escherichia coli ATCC 35218 after 18 to 24 hrs by two-fold serial dilution method; type: functional; outline: as §1
# Serratia marcescens = assay: Antibacterial activity against Serratia marcescens ATCC 21074 after 18 to 24 hrs by two-fold serial dilution method; type: functional; outline: as §2
# Enterococcus faecalis [11] = assay: Antibacterial activity against Enterococcus faecalis ATCC 29212 after 18 to 24 hrs by two-fold serial dilution method; type: functional; outline: as §2
# Proteus vulgaris = assay: Antibacterial activity against Proteus vulgaris ATCC 29905 after 18 to 24 hrs by two-fold serial dilution method; type: functional; outline: as §2
# Enterobacter cloacae = assay: Antibacterial activity against Enterobacter cloacae ATCC 43560 after 18 to 24 hrs by two-fold serial dilution method; type: functional
# Proteus mirabilis = assay: Antibacterial activity against Proteus mirabilis 13-1 after 18 to 24 hrs by two-fold serial dilution method; type: functional; outline: as §2
# [12] = tested on: Staphylococcus epidermidis; assay: Antibacterial activity against methicillin-resistant Staphylococcus epidermidis 13-3 after 18 to 24 hrs by two-fold serial dilution method; type: functional; outline: as §1
# Providencia rettgeri = assay: Antibacterial activity against Providencia rettgeri ATCC 31052 after 18 to 24 hrs by two-fold serial dilution method; type: functional; outline: as §2
# [13] = Cytotoxicity against African green monkey Vero cells assessed as reduction in cell viability after 72 hrs by MTT assay; type: cell-based; settings: chlorocebus sabaeus
# Outline: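 VERO cells were kept in MEM with Earle's salts and 10% FBS at 37 °C, 5% CO2. They were seeded in 96-well plates and allowed to recover for 24 h. Cells were then exposed to compounds in DMSO over a series from 1000 down to 4 for 72 h. Viability was read by MTT, and CC50 was calculated by Bliss analysis.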
# [14] = tested on: Mycobacterium tuberculosis; assay: Antimycobacterial activity against Mycobacterium tuberculosis H37Rv after 7 days; type: functional; settings: 168 h
# Outline: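 Rapid direct susceptibility test in 48-well plates. Two-fold dilutions of compound from DMSO stocks were mixed with an equal volume of bacterial suspension. Medium-only wells served as growth controls and water-only wells as no-growth controls. Plates were sealed and held at 37 C in a humid box, and controls were checked at 3 days. MIC (90% growth inhibition) was read visually by high-magnification observation of the cells and re-read at 7 days.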
# Morganella morganii = assay: Antibacterial activity against Morganella morganii ATCC 25830 after 18 to 24 hrs by two-fold serial dilution method; type: functional; outline: as §2
# Pseudomonas aeruginosa = assay: Antibacterial activity against Pseudomonas aeruginosa ATCC 27853 after 18 to 24 hrs by two-fold serial dilution method; type: functional; outline: as §2
# Escherichia coli [15] = assay: Antibacterial activity against extended-spectrum beta-lactamase deficient Escherichia coli ATCC 25922 after 18 to 24 hrs by two-fold serial dilution method; type: functional; outline: as §2
# [16] = tested on: Staphylococcus epidermidis; assay: Antibacterial activity against methicillin-sensitive Staphylococcus epidermidis ATCC 12228 after 18 to 24 hrs by two-fold serial dilution method; type: functional; outline: as §2
SMILES,MIC90 (Klebsiella pneumoniae [1]),MIC90 (Klebsiella pneumoniae [2]),MIC90 [3],MIC90 (Enterococcus faecalis [4]),MIC90 (Staphylococcus aureus [5]),MIC90 [6],MIC90 (Klebsiella aerogenes),MIC90 (Enterococcus faecium [7]),MIC90 (Citrobacter freundii),MIC90 (Staphylococcus aureus [8]),MIC90 (Enterococcus faecium [9]),MIC90 (Escherichia coli [10]),MIC90 (Serratia marcescens),MIC90 (Enterococcus faecalis [11]),MIC90 (Proteus vulgaris),MIC90 (Enterobacter cloacae),MIC90 (Proteus mirabilis),MIC90 [12],MIC90 (Providencia rettgeri),CC50 at 72 h [13],also measured
CO/N=C1\C(=O)N(CCCN2CCN(c3cc4c(cc3F)c(=O)c(C(=O)O)cn4C3CC3)CC2)c2ccccc21,0.5 mg/L,≤ 0.03 mg/L,0.06 mg/L,1 mg/L,0.125 mg/L,0.5 mg/L,≤ 0.03 mg/L,32 mg/L,≤ 0.03 mg/L,0.25 mg/L,8 mg/L,≤ 0.03 mg/L,0.06 mg/L,0.5 mg/L,≤ 0.03 mg/L,≤ 0.03 mg/L,≤ 0.03 mg/L,2 mg/L,≤ 0.03 mg/L,32 mg/L,MIC90 [14]: 0.39 mg/L; MIC90 (Morganella morganii): ≤ 0.03 mg/L; MIC90 (Pseudomonas aeruginosa): 1 mg/L; MIC90 (Escherichia coli [15]): ≤ 0.03 mg/L; MIC90 [16]: 0.125 mg/L
CCO/N=C1\C(=O)N(CCCN2CCN(c3cc4c(cc3F)c(=O)c(C(=O)O)cn4C3CC3)CC2)c2ccc(C)cc21,0.5 mg/L,≤ 0.03 mg/L,0.06 mg/L,1 mg/L,0.125 mg/L,0.5 mg/L,≤ 0.03 mg/L,32 mg/L,≤ 0.03 mg/L,0.125 mg/L,4 mg/L,≤ 0.03 mg/L,0.06 mg/L,0.5 mg/L,≤ 0.03 mg/L,≤ 0.03 mg/L,≤ 0.03 mg/L,2 mg/L,≤ 0.03 mg/L,128 mg/L,MIC90 [14]: 3.12 mg/L; MIC90 (Morganella morganii): ≤ 0.03 mg/L; MIC90 (Pseudomonas aeruginosa): 1 mg/L; MIC90 (Escherichia coli [15]): ≤ 0.03 mg/L; MIC90 [16]: 0.125 mg/L
O=C1C(=O)N(CCCN2CCN(c3cc4c(cc3F)c(=O)c(C(=O)O)cn4C3CC3)CC2)c2ccccc21,1 mg/L,0.125 mg/L,0.125 mg/L,1 mg/L,0.25 mg/L,1 mg/L,≤ 0.03 mg/L,64 mg/L,≤ 0.03 mg/L,0.25 mg/L,8 mg/L,≤ 0.03 mg/L,0.25 mg/L,1 mg/L,≤ 0.03 mg/L,0.03 mg/L,≤ 0.03 mg/L,4 mg/L,0.03 mg/L,128 mg/L,MIC90 [14]: 0.2 mg/L; MIC90 (Morganella morganii): ≤ 0.03 mg/L; MIC90 (Pseudomonas aeruginosa): 1 mg/L; MIC90 (Escherichia coli [15]): ≤ 0.03 mg/L; MIC90 [16]: 0.25 mg/L
CCO/N=C1\C(=O)N(CCCN2CCN(c3cc4c(cc3F)c(=O)c(C(=O)O)cn4C3CC3)CC2)c2ccccc21,0.5 mg/L,0.03 mg/L,0.125 mg/L,1 mg/L,0.25 mg/L,1 mg/L,≤ 0.03 mg/L,32 mg/L,≤ 0.03 mg/L,0.25 mg/L,8 mg/L,≤ 0.03 mg/L,0.125 mg/L,1 mg/L,≤ 0.03 mg/L,0.06 mg/L,≤ 0.03 mg/L,2 mg/L,≤ 0.03 mg/L,64 mg/L,MIC90 [14]: 0.78 mg/L; MIC90 (Morganella morganii): 0.03 mg/L; MIC90 (Pseudomonas aeruginosa): 1 mg/L; MIC90 (Escherichia coli [15]): ≤ 0.03 mg/L; MIC90 [16]: 0.25 mg/L
